Xi reactivation – X-chromosome reactivation activator. XiGFP mouse fibroblasts, % GFP-positive cells imaging, 3 d; cells co-treated with 5-aza-dC sensitizer; scaled so ellipticine positive control = 100%. activation, % at 7.58 µM. hit rate 0.055% among 360,000;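 active = mean normalized replicate activation at least 10% and every replicate at or above 10%; inconclusive = only one of the two criteria met; inactive = mean below 10% and not all replicates reach 10%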;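 note: 0% = median of on-plate neutral control wells and 100% = ellipticine 6 µM median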
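Material: SV40-immortalized XiGFP fibroblast cells, line 68-5-11 | Buffer or medium: DMEM containing 5-aza-dC | Dosing: One concentration, pinned | Times: 3 d treatment, 15 min room-temperature fixation | Controls: Ellipticine 6 µM positive control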
Vif imaging – HIV Vif inhibition | HEK293T cells, Vif self-association by quenched fluorescence, imaging, 24 h | inhibition, % at 7.49 µM | hit rate 0.35% among 340,000; in the data active = inhibition above about 50%, passing the limit was not always enough; inconclusive = no clear call, values can overlap the other calls; inactive = below about 31%
Wnt act – Wnt/beta-catenin pathway activation | Wnt/beta-catenin reporter cell assay, activator, plate reader | hit rate 1.2% among 300,000 | AID 743398 | activation, % at 9.35 µM; in the data active = activation above about 30%, passing the limit was not always enough; inconclusive = no clear call, values can overlap the other calls;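 note: 0% = neutral control wells and 100% = positive control wells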
MITF act – activators of MITF-driven TRPM1 promoter activity in SK-MEL-5 cells | hit rate 0.75% among 300,000 | SK-MEL-5 TRPM1-promoter luciferase, 24 h; % of positive control, neutral wells = 0 | activation, % at 12.5 µM;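 active = mean activation of at least 80% with every replicate also reaching 80%; inconclusive = mean reaches 80% but some replicate falls short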;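 note: 0% = neutral control wells and 100% = parthenolide positive control wells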
esBAF inh – inhibitors of esBAF chromatin remodeling in mouse ES cells. reporter increase, % at 12.5 µM. Bmi1-luciferase knock-in reporter, 24 h; 100% = twice the neutral-well signal. hit rate 2% among 350,000; in the data active = activation above about 40%; inconclusive = no clear call, values can overlap the other calls;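 note: 0% = median of the plate's neutral control wells and 100% = double that signal; a rise in the Bmi1 reporter signal indicates esBAF inhibition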
An asterisk follows results filed as active; i = inactive; ? = inconclusive; . = no result shown. Sampled rows, rich in hits. Any-hit rate of the full collection: about 2.6%.

SMILES	Xi reactivation	Vif imaging	Wnt act	MITF act	esBAF inh
COc1ccc(C(=O)NCc2ccc(-c3nc4ccccc4s3)cc2)cc1OC	.	-4	7	73	47*
Cn1cc(-c2coc3c(C(=O)NCc4ccco4)cccc23)cn1	.	-3	.	.	72*
COc1ccccc1-c1nn2c(-c3ccco3)nnc2s1	.	-1	1	134*	65*
Clc1ccc(OCc2nnc(-c3ccccc3Br)o2)c(Cl)c1	.	0	19	106*	79*
N#CCCCC#Cc1ccc2c(c1)COc1c3ccccc3nn1-2	0	-6	8	-8	-70
CCOC(=O)COn1c(=O)c(-c2ccc(Br)cc2)[n+]([O-])c2ccccc21	0	-7	10	.	27
O=C(Nc1ccc(F)c(F)c1)c1ccc2c(c1)OCO2	.	-1	.	85*	58*
COc1ccccc1/C=C/C=N/n1c(-c2ccccn2)n[nH]c1=S	0	-3	24	?	56*
CCn1c(NC(=O)c2ccccc2)nc2ccccc21	0	-5	31*	.	.
O=C(C[C@H]1CC[C@@H]2[C@H](COC[C@@H](O)CN2S(=O)(=O)c2ccc(Oc3ccccc3)cc2)O1)Nc1ccccc1	1	.	.	.	0
COc1ccc(Nc2nnc(Cc3ccncc3)c3ccccc23)c(OC)c1	0	1	1	4	52*
CC(=O)c1ccc(OCc2cc(C(=O)NC(C)CCn3cccn3)no2)cc1 (configuration not stated)	0	0	14	78	71*
Cc1nnc(NC(=O)C2COc3ccccc3O2)s1 (configuration not stated)	.	-1	.	.	46*
Cc1cc(NCCCn2ccnc2)n2nc(C)c(-c3ccccc3)c2n1	.	-2	16	66	47*
COc1ccc(NC(=S)Nc2ccccn2)cc1	0	-1	36*	?	58*
O=C(c1cc2ccccc2o1)c1cccs1	.	-6	58*	.	?
O=C(C[C@H]1CC[C@H](NC(=O)C2CCOCC2)[C@H](CO)O1)NCC1CC1	0	.	.	.	.
COc1ccc(C2C(CC(=O)O)=C(Nc3ccccc3)C(=O)N2c2ccccc2)cc1 (configuration not stated)	0	-4	43*	49	54*
CCN(CC)S(=O)(=O)c1cc(C(=O)Nc2ccc(Cl)cn2)ccc1C	.	.	.	105*	27
Cc1ccc(CSc2n[nH]c(N)n2)cc1	0	20	1	23	23
CCOC(=O)N1CCN(C(=O)CSc2ncnc3sccc23)CC1	0	-9	-3	1	8
CC(=O)NCCNC(=O)c1ccc(CSc2ccc(Cl)cc2)cc1	0	3	-2	65	54*
C/C(=N\Nc1ncnc2sc(C)c(C)c12)c1ccccn1	85*	i	-6	-67	-26
O=C(C[C@H]1CC[C@H]2[C@@H](COC[C@H](O)CN2C(=O)c2cccnc2)O1)NCc1ccccc1	0	.	.	.	-3
Cc1c(-c2nc(-c3cccnc3)no2)cccc1[N+](=O)[O-]	0	-2	0	12	.
SMILES	Xi reactivation	Vif imaging	Wnt act	MITF act	esBAF inh
CN1C(=O)c2cc(NS(=O)(=O)c3ccccc3Cl)ccc2OC[C@H]2O[C@@H](CC(=O)Nc3cc(F)ccc3F)CC[C@@H]21	0	.	.	.	.
CO[C@H]1CN(C)C(=O)c2ccc(NC(C)=O)cc2OC[C@@H](C)N(S(=O)(=O)c2cn(C)cn2)C[C@@H]1C	0	.	.	.	-5
Cc1ccccc1-c1cnn(-c2cccc([N+](=O)[O-])c2)c1N	0	13	2	39	34
COc1ccc(-c2csc(CCn3nc(C)cc3C)n2)cc1	0	-10	0	6	.
Cc1cc(NC(=O)CSc2nnc(C)c(=O)[nH]2)no1	0	69*	-2	-5	-1
O=C(/C=C/Nc1ccc(F)c(F)c1)c1ccc(Br)cc1	0	3	12	66	.
CCOc1cc(/C=N/Nc2nnc(C)n2N)ccc1O	0	-10	3	.	-4
COCCn1c(SCc2nc3ccccc3s2)nc2ccccc21	.	-6	?	28	104*
CCOC(=O)c1sc(-c2ccc(F)cc2)cc1N	.	9	.	98*	57*
COc1ccc(C(=O)c2c3ccc(OC)cc3[n+]([O-])n2Cc2ccc(C(N)=O)cc2)cc1	0	-12	27	50	61*
c1ccc2c(c1)oc1c(NCC3CCCO3)ncnc12 (configuration not stated)	.	-9	54*	17	38
O=C1N[C@H](Cc2ccccc2)COCc2cnnn2CC[C@@H]1Cc1cccc(F)c1	0	.	.	.	.
O=C(c1coc2ccc(O)cc12)C1CC1	.	9	.	12	20
Cc1cccc(C)c1-n1nnnc1SCSc1nnnn1-c1c(C)cccc1C	.	-4	.	-8	-6
c1ccc(-c2cc3ccccc3cn2)cc1	0	-1	48*	63	62*
CCN(CC)c1ccc(/C=N/N2CCOCC2)c(O)c1	0	-1	.	109*	.
O=C(c1ccco1)N1CCN(c2ncnc3c2oc2ccccc23)CC1	.	1	.	.	58*
CO[C@@H]1CN(C)C(=O)c2cc(NC(=O)c3cc(C)on3)ccc2OC[C@H](C)NC[C@H]1C	1	.	.	.	-2
O=C(Nc1cccc(-c2ccc(N3CCOCC3)nn2)c1)c1ccc(Cl)cc1	0	-14	-2	84*	35
CN1CCN(C(=O)C[C@H]2CC[C@H](NC(=O)Nc3ccccc3F)[C@@H](CO)O2)CC1	0	.	.	.	-4
O=C(Nc1ccc(Cl)cn1)c1ccc2nccnc2c1	0	4	37*	126*	.
CCC(=O)N1CC2(CN[C@H](CO)c3c2c2ccc(OC)cc2n3C)C1	0	.	.	.	.
CNC[C@@H]1Oc2cc(-c3ccccc3F)ccc2S(=O)(=O)N([C@@H](C)CO)C[C@@H]1C	1	.	.	.	1
COC(=O)CCC(=O)c1oc2ccc(OC)cc2c1N	.	2	.	109*	29
C[C@H]1CN([C@@H](C)CO)C(=O)c2cc(-c3cccc(C#N)c3)cnc2O[C@@H]1CN(C)C(=O)c1cnccn1	-1	.	.	.	-2
SMILES	Xi reactivation	Vif imaging	Wnt act	MITF act	esBAF inh
COc1ccc(S(=O)(=O)Nc2cccc3c2O[C@H](CN(C)CC2CC2)[C@H](C)CN([C@@H](C)CO)C3=O)cc1	-1	.	.	.	-6
O=C(Nc1cccc2ccccc12)c1ccc(Br)o1	.	.	.	3	-14
COc1ccc(N2CCN(C(=O)Cn3nnc(-c4cccs4)n3)CC2)cc1	.	-2	.	-11	-7
Cn1ccnc1SCC(=O)Nc1cccc(C(F)(F)F)c1	.	-2	.	23	10
COc1ccc(Cc2nc3ccc(C(=O)N(C)Cc4nccs4)cc3o2)cc1OC	0	-7	-2	-8	-2
COc1ccc(/C=C/C(=O)c2ccc[nH]2)cc1OC	.	20	6	59	53*
